Series [1] concerns Human immunodeficiency virus 1. In words: Selectivity ratio of EC50 for VSV-G pseudotyped HIV1 harboring integrase G140S/Q148H mutant infected in HOS cells to EC50 for VSV-G pseudotyped HIV1 harboring wild-type integrase infected in HOS cells. The series is classed as functional. Put shortly:
(§1)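 Fold change is the EC50 against the mutant-IN vector divided by the EC50 against the WT-IN vector. Both come from the single-round luciferase infectivity assay in HOS cells, with a 3 h compound pretreatment followed by 48 h infection.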

For series [2], the system named is Human immunodeficiency virus 1. As to the kind of experiment: Antiviral activity against VSV-G pseudotyped HIV1 harboring integrase G140S/Q148H double mutant infected in HOS cells pretreated […] for 3 hrs followed by viral infection measured after 48 hrs by luciferase reporter gene assay. The series is classed as functional, cell-based. The settings on record: Human immunodeficiency virus 1, HOS. The procedure, abridged:
(§2)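 Single-round luciferase HIV-1 vector (pNLNgoMIVR−ΔLUC carrying WT or mutant IN) was pseudotyped with VSV-g by calcium phosphate co-transfection of 293 cells, and supernatant was harvested after 48 h. HOS cells were seeded at 4000/well in DMEM with 5% FBS and 5% newborn calf serum. They were pretreated 3 h at 37 °C with 5–0.0001 μM (11 serial dilutions), then infected for 48 h. Luminescence was normalized to untreated cells, and EC50 came from nonlinear regression.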
For orientation: In a reporter assay the amount or activity of a reporter protein is the signal.

A short description of series [3]: Inhibition of HIV1 integrase strand transfer activity using 5'-end 32P labeled DNA substrate measured after 2 hrs by PAGE based phosphor imaging method. Details: species or system Human immunodeficiency virus 1. The procedure, abridged:
(§3)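 Gel-based assay, Mg2+ cofactor: 400 nM integrase with 20 nM DNA substrate 5′-32P-labeled on transferred strand in 50 mM MOPS pH 7.2, 7.5 mM MgCl2, 14 mM 2-mercaptoethanol, inhibitor or DMSO; 2 h at 37 °C. Stopped with formamide/SDS loading buffer; products resolved on 16% denaturing polyacrylamide gels, quantified by phosphorimaging.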

Series [4] concerns Human immunodeficiency virus 1. In words: Antiviral activity against VSV-G pseudotyped HIV1 harboring wild-type integrase infected in HOS cells pretreated […] for 3 hrs followed by viral infection measured after 48 hrs by luciferase reporter gene assay. The series is classed as functional, cell-based. The settings on record: Human immunodeficiency virus 1, HOS. Put shortly:
as §2

Series [5] has as its system HOS. As to the kind of experiment: Cytotoxicity against HOS cells assessed as reduction in cell viability after 48 hrs by ATPLite luminescence assay. The series is classed as cell-based. The settings on record: human, hos, 48 h. The procedure, abridged: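 HOS cells seeded at 4000 per well the day before, exposed to compounds over 250 to 0.05 μM at 37 °C for 48 h. ATP measured by luminescence after lysis and 20 min signal development at room temperature.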

In series [6] the test system is Human immunodeficiency virus 1. As to the kind of experiment: Selectivity ratio of EC50 for VSV-G pseudotyped HIV1 harboring integrase Y143R mutant infected in HOS cells to EC50 for VSV-G pseudotyped HIV1 harboring wild-type integrase infected in HOS cells. The series is classed as functional. Put shortly: as §1
The subject of series [7] is Human immunodeficiency virus 1. As to the kind of experiment: Antiviral activity against VSV-G pseudotyped HIV1 harboring integrase Y143R mutant infected in HOS cells pretreated […] for 3 hrs followed by viral infection measured after 48 hrs by luciferase reporter gene assay. The series is classed as functional, cell-based. As to conditions: Human immunodeficiency virus 1, HOS. The procedure, abridged:
as §2

Series [8] concerns Human immunodeficiency virus 1. As to the kind of experiment: Antiviral activity against VSV-G pseudotyped HIV1 harboring integrase N155H mutant infected in HOS cells pretreated […] for 3 hrs followed by viral infection measured after 48 hrs by luciferase reporter gene assay. The series is classed as functional, cell-based. The settings on record: Human immunodeficiency virus 1, HOS. Put shortly: as §2

For series [9], the system named is Human immunodeficiency virus 1. In words: Selectivity ratio of EC50 for VSV-G pseudotyped HIV1 harboring integrase N155H mutant infected in HOS cells to EC50 for VSV-G pseudotyped HIV1 harboring wild-type integrase infected in HOS cells. The series is classed as functional. The procedure, abridged: as §1
Series [10] in a line: Inhibition of HIV1 integrase 3' processing activity using 5'-end 32P labeled DNA substrate measured after 2 hrs by PAGE based phosphor imaging method. Details: species or system Human immunodeficiency virus 1. The procedure, abridged: as §3

Where only a bound is given, the exact number is not on record here.

On to `CC(C)NC(=O)CCc1cnc2c(c1)c(N)c(C(=O)NCc1ccc(F)cc1F)c(=O)n2O`, for which the entries for the “Ratio EC50” value in series [1], in [6] and in series [9] were 3, 2 and 2, respectively. For the same compound, the EC50 (as a rule, the midpoint of the concentration-response curve) is 13 nM in [2], 5 nM in series [4], 8.7 nM in [7] and 11 nM in series [8]. Besides, in series [3], the IC50 (in general, the concentration that gives 50% inhibition) came to 2 nM. Moreover, the CC50 – broadly, the concentration giving 50% cytotoxicity – in series [5] was greater than 250000 nM.
Regarding `CC(C)NC(=O)/C=C/c1cnc2c(c1)c(N)c(C(=O)NCc1ccc(F)cc1F)c(=O)n2O`, the “Ratio EC50” value in series [1] was found to be 136; in series [6], 5; in [9], 6. Moreover, the EC50 in [2] was 286 nM; in series [4] it was 2.1 nM; in series [7], 11 nM; in [8], 12 nM. In series [3], this compound came in with an IC50 of 6 nM. Also, the half-maximal cytotoxic concentration (CC50) in series [5] was greater than 250000 nM.
For `COC(=O)CNc1c(C(=O)NCc2ccc(F)cc2F)c(=O)n(O)c2nc(N3CCOCC3)ccc12`, the figures for the IC50 in [10] and in series [3] were greater than 333000 nM and 6200 nM, respectively.
`Nc1c(C(=O)NCc2ccc(F)cc2F)c(=O)n(O)c2ncc(/C=C/C(=O)NCCO)cc12`: in series [3], the IC50 stood at 7 nM. Moreover, the EC50 in series [4] came to 196 nM. The cytotoxic concentration (CC50) in [5] is greater than 250000 nM.
With `Nc1c(C(=O)NCc2ccc(F)cc2F)c(=O)n(O)c2nc(N3CCCCC3)ccc12`, the IC50 in series [10] was greater than 333000 nM; in series [3], 54000 nM.
With `Nc1c(C(=O)NCc2ccc(F)cc2F)c(=O)n(O)c2ncc(CCC(=O)NCCO)cc12`, the IC50 in series [3] turned out to be 2 nM. The EC50 in [4] is 263 nM. In series [5], the CC50 is greater than 250000 nM.
As to `COC(=O)CNc1c(C(=O)NCc2ccc(F)cc2F)c(=O)n(O)c2nc(OC)ccc12`, the figures for the IC50 in [10] and in [3] were 20000 nM and 42 nM, respectively. Moreover, the EC50 in series [4] was 32 nM; in [7] it was 52 nM; in [8], 1260 nM. Besides, the CC50 in [5] is 12000 nM. For the same compound, the “Ratio EC50” value in series [6] was found to be 2; in series [9], 39.
As for `COc1ccc2c(O)c(C(=O)NCc3ccc(F)cc3F)c(=O)n(O)c2n1`, the IC50 in series [10] is 32000 nM; in [3] it was 33 nM. In series [4], the EC50 was determined as 215 nM. Also, in series [5], the CC50 was found to be 12000 nM.
`O=C(NCc1ccc(F)cc1F)c1c(O)c2ccc(N3CCOCC3)nc2n(O)c1=O`: the IC50 was greater than 333000 nM in [10] and 1900 nM in series [3].
Consider `CN(C)C(=O)CCc1cnc2c(c1)c(N)c(C(=O)NCc1ccc(F)cc1F)c(=O)n2O`, for which the “Ratio EC50” value in series [1] came out at 12; in series [6], 5; in series [9] it was 5. Also, the EC50 is 16 nM in [2], 1.3 nM in series [4], 6 nM in [7] and 6.8 nM in series [8]. Also, in series [3], half-maximal inhibition (IC50) was put at 8 nM. In series [5], the CC50 was greater than 250000 nM.
On to `Nc1c(C(=O)NCc2ccc(F)cc2F)c(=O)n(O)c2ncc(CCC(=O)O)cc12`, for which the “Ratio EC50” value in [1] was 103; in [6] it was 3; in [9] it was 5. Also, the EC50 in series [2] amounted to 195 nM; in series [4] it was 1.9 nM; in [7], 4.9 nM; in series [8], 10 nM. The IC50 in [3] is 4 nM. Also, the CC50 in series [5] is greater than 250000 nM.
With `Nc1c(C(=O)NCc2ccc(F)cc2F)c(=O)n(O)c2nc(N3CCOCC3)ccc12`, the IC50 in series [10] was greater than 333000 nM; in series [3] it was 54000 nM.
For `O=C(NCc1ccc(F)cc1F)c1c(O)c2ccc(N3CCCCC3)nc2n(O)c1=O` the same measures were greater than 333000 nM and 70000 nM.
Compound `Nc1c(C(=O)NCc2ccc(F)cc2F)c(=O)n(O)c2ncc(CCCC3CCCCC3)cc12` showed an IC50 in [10] of 289000 nM. The EC50 came out at 53 nM in series [4], 112 nM in series [7] and 146 nM in series [8]. Also, the CC50 in series [5] amounted to 27400 nM. Moreover, the “Ratio EC50” value in series [6] is recorded as 2; in series [9], 3.
As for `COC(=O)CNc1c(C(=O)NCc2ccc(F)cc2F)c(=O)n(O)c2nc(N3CCCCC3)ccc12`, the IC50 in series [10] was greater than 333000 nM; in [3], 96000 nM.

The record behind these values is ChEMBL document CHEMBL4038328, “Structure-Guided Optimization of HIV Integrase Strand Transfer Inhibitors” (J Med Chem, 2017).
